Results on ten molecules are retold here after ChEMBL document CHEMBL2390852, “Anti-influenza active and low toxic N-phenyl-substituted β-amidoamidines structurally related to natural antibiotic amidinomycin” (Bioorg Med Chem Lett, 2013).

Active and inactive are the calls of the source. No cut-off for these calls is given here. Bounds are passed on as bounds.

Series [1] deals with Influenza A virus. As to the kind of experiment: Antiviral activity against 1 infective dose of influenza A virus A/St. Petersburg/34/72 (H3N2) infected in dog MDCK cells assessed as virus-induced cytopathic effect after 48 hrs. The format is functional, organism-based. In short, it runs like this: (§1)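 MDCK cells in maintenance medium were infected with 1 infective dose or 100 doses, where 1 dose induced 50 3% cell death under standard conditions. Cells were incubated with compound at various concentrations for 48 h at 37 °C in 5% CO2. CPE was scored against cell and virus controls, and EC50 is the concentration giving 50% inhibition of CPE. Values are means of 2–4 separate experiments.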
(In general: Cytopathic effects are the visible damage that an infection or toxin causes in cultured cells.)

The test system of series [2] is influenza A virus A/St. Petersburg/34/72 (H3N2). As to the kind of experiment: Therapeutic index, ratio of CC50 for dog MDCK cells to EC50 for 1 infective dose of influenza A virus A/St. Petersburg/34/72 (H3N2). In kind it is cell-based. Conditions: read-out: Ratio CC50/EC50.
Series [3] deals with Influenza A virus. The series can be described thus: Antiviral activity against 100 infective dose of influenza A virus A/St. Petersburg/34/72 (H3N2) infected in dog MDCK cells assessed as virus-induced cytopathic effect after 48 hrs. In kind it is functional, organism-based. In outline:
as §1

Series [4] can be described thus: Cytotoxicity against dog MDCK cells after 48 hrs by MTT assay. In kind it is cell-based, Canis lupus familiaris. In short, it runs like this: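 MDCK cells were incubated with compound at various concentrations for 48 h. CC50 is the concentration causing 50% reduction of cell viability. Values are means of 2–4 separate experiments.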
A general note: Formazan colour is commonly taken as a measure of viable cells.

The subject of series [5] is influenza A virus A/St. Petersburg/34/72 (H3N2). The series can be described thus: Therapeutic index, ratio of CC50 for dog MDCK cells to EC50 for 100 infective dose of influenza A virus A/St. Petersburg/34/72 (H3N2. In kind it is cell-based. Conditions: read-out: Ratio CC50/EC50.
Series [6] is described as follows: Acute toxicity in sc dosed Balb/c mouse after 5 days. Conditions: in vivo. In kind it is organism-based. In outline: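 Male Balb/c mice, four per group, given single SC doses rising from 1000 to 4000 mg/kg in 500 mg/kg steps, in saline/DMSO 4:1 (200 µL total). LD50 was taken as the dose giving 50% mortality, with toxicity estimated in a 5 days test.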
Series [7] concerns H3N2 subtype. The series can be described thus: Antiviral activity against Influenza A virus (A/Aichi/2/1968(H3N2))-infected in Balb/c mouse at </= 100 mg/kg, sc after 7 to 14 days. The format is functional, organism-based. The arrangement: dose 100 mg/kg.
The test system of series [8] is H3N2 subtype. The series can be described thus: Antiviral activity against Influenza A virus (A/Aichi/2/1968(H3N2))-infected in Balb/c mouse at 0.1 LD50/dose, sc for 5 times measured after 7 to 14 days. In kind it is functional, organism-based. In outline:
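Balb/c mice of both sexes, 10 per group, were infected intranasally with mouse-adapted virus. […] Vehicle controls received the same schedule. Survivors were counted on days 7 and 14.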

Series [9] has as its system Influenza A virus. As to the kind of experiment: Antiviral activity against influenza A virus A/St. Petersburg/34/72 (H3N2) infected in dog MDCK cells using chicken erythrocytes by hemadsorption assay. The format is functional, organism-based. In outline:
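Hemadsorption of chicken erythrocytes was used alongside the CPE read-out on infected MDCK cells after 48 h compound incubation at 37 °C in 5% CO2. The results of the two assays were averaged.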

For series [10], the system named is Mus musculus. The series can be described thus: Sub-acute toxicity in Balb/c mouse assessed as survival at 1000 mg/kg, sc after 10 days. In kind it is organism-based. Further details: dose 1000 mg/kg, route subcutaneous. Conditions: in vivo, 240 h. In outline: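 Four male Balb/c mice each received a single SC dose of 1000 mg/kg in saline/DMSO 4:1. Survival was followed for at least 10 days.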

For series [11], the system named is Mus musculus. The series can be described thus: Sub-acute toxicity in Balb/c mouse assessed as behavioural change at 300 mg/kg, sc administered for 6 days measured on day 10. The format is organism-based. The arrangement: dose 300 mg/kg, route subcutaneous. Conditions: in vivo, 144 h. In short, it runs like this:
(§2)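 Four mice, two of each sex, were given 300 mg/kg SC daily for 6 days. Behaviour and body weight were assessed at day 10.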

Series [12] relates to Mus musculus. The series can be described thus: Sub-acute toxicity in Balb/c mouse assessed as change in body weight at 300 mg/kg, sc administered for 6 days measured on day 10. The format is organism-based. The arrangement: dose 300 mg/kg, route subcutaneous. To be noted: in vivo, 144 h. In short, it runs like this: as §2

Consider `CC(=O)N(CC(C)/C(=N\c1ccccc1)Nc1ccccc1)c1ccccc1` (racemic), for which the EC50 is 68 µM in series [1] and at least 200 µM in series [3]. Further, the selectivity ratio in series [2] came out at 2.25. Further, it took 153 µM to reach half-maximal cytotoxicity in series [4] (CC50 at 48 h).

For `CCCCCCCCCCCCC(=O)N(CC(C)/C(=N\c1ccccc1)Nc1ccccc1)c1ccccc1.Cl` (racemic), the selectivity ratio stood at 32 in series [5] and 128 in series [2]. For the same molecule, the results for the EC50 in series [1] and in series [3] were 6.95 µM and 27.8 µM, respectively. In addition, the LD50 at 120 h in series [6] turned out to be 4000 mg/kg. Also, the result in series [7] was inactive. The result in series [8] was Active. In series [4], half-maximal cytotoxicity (CC50 at 48 h) was put at 890 µM.

On to `CC(CNc1ccccc1)/C(=N\c1ccccc1)Nc1ccccc1` (racemic), for which the EC50 in series [1] and in series [3] was at least 200 µM each time. This molecule also gave a 50% cytotoxic concentration (CC50) at 48 h in series [4] of 85 µM.

Turning to `CC(CN(C(=O)c1ccccc1)c1ccccc1)/C(=N\c1ccccc1)Nc1ccccc1` (racemic), the EC50 in series [1] was above 100 µM; in series [3] it was at least 200 µM. The selectivity ratio in series [2] is below 2.85. For the same molecule, in series [4], the CC50 at 48 h turned out to be 286 µM.

In the case of `CCCC(=O)N(CC(C)/C(=N\c1ccccc1)Nc1ccccc1)c1ccccc1` (racemic), the selectivity ratio turned out to be 2.2 in series [5] and 9 in series [2]. The EC50 in series [1] turned out to be 24 µM; in [3], 98 µM. In addition, in series [4], it took 216 µM to reach half-maximal cytotoxicity (CC50 at 48 h).

For the molecule `CCCCCCCCCCCCCCCCCC(=O)N(CC(C)/C(=N\c1ccccc1)Nc1ccccc1)c1ccccc1` (racemic), the values for the selectivity ratio in series [5] and in series [2] were 17 and 80, respectively. Further, the EC50 in series [1] turned out to be 15.6 µM; in [3], 72 µM. In series [4], this molecule displayed a CC50 at 48 h of 1240 µM.

With `N=C(N)CCNC(=O)[C@@H]1CC[C@H](N)C1` [(1R,3S)-AMIDINOMYCIN], in series [6], the LD50 at 120 h worked out at 10 mg/kg.

Consider `CC(N)C12CC3CC(CC(C3)C1)C2` (stereo not drawn) [RIMANTADINE], for which the selectivity ratio in series [5] was 32; in series [2], 256. Besides, the EC50 was determined as 5.45 µM in series [1] and 43.5 µM in series [3]. In series [6], this molecule came in with an LD50 at 120 h of 175 mg/kg. Further, the result in series [7] was Active. This molecule came in with a CC50 at 48 h in series [4] of 1400 µM.

As for `CCCCCCCCCCC(=O)N(CC(C)/C(=N\c1ccccc1)Nc1ccccc1)c1ccccc1.Cl` (racemic), the selectivity ratio in series [5] is 128; in [2], 514. The EC50 in series [1] was 1.82 µM; in series [3], 7.3 µM. For the same molecule, in series [6], the LD50 at 120 h stood at 3500 mg/kg. Besides, in series [7], the outcome was inactive. For the same molecule, the outcome in series [8] and in [9] was Active. In series [4], this molecule showed a CC50 at 48 h of 936 µM.

`CCCCCCCCC(=O)N(CC(C)/C(=N\c1ccccc1)Nc1ccccc1)c1ccccc1.Cl` (racemic): the figures for the selectivity ratio in series [5] and in [2] were 125 and 260, respectively. Further, the EC50 in [1] came to 0.95 µM; in [3], 1.98 µM. Further, in series [6], the LD50 at 120 h was found to be 3000 mg/kg. Besides, the Activity entry in [10], in series [11] and in series [12] was “Non-toxic” in each case. In series [7], the outcome was inactive. Moreover, the outcome in series [8] and in series [9] was Active. In series [4], this molecule yielded a CC50 at 48 h of 247 µM.

Broadly, the EC50 is the midpoint of the concentration-response curve. As usually defined, the CC50 is the concentration giving 50% cytotoxicity. A higher CC50 goes with better tolerance by the cells. One may read the LD50 as the dose expected to kill half of the subjects tested.
